Experimental data: ChEMBL document CHEMBL1129460, “Synthesis, biotransformation, and pharmacokinetic studies of 9-(beta-D-arabinofuranosyl)-6-azidopurine: a prodrug for ara-A designed to utilize the azide reduction pathway” (J Med Chem, 1996)

Assays:
[1] = Pharmacokinetic parameter after dosing of 100 mg/kg of compound administered orally in brain; type: ADME, organism-based; set-up: dose 100 mg/kg, route oral; settings: in vivo, po
In short: (§1)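 Female NIH Swiss mice (24–28 g) dosed 100 mg/kg, iv or po by line. At least three mice were sacrificed per time point, 0.08–6 h, and whole brains were frozen at -20 °C. Extracts were assayed by HPLC-UV with AzdU internal standard. Noncompartmental analysis: linear trapezoidal AUC extrapolated to infinity, T1/2 = 0.693/λz, relative exposure re = AUC brain/AUC serum.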

[2] = Pharmacokinetic parameter after dosing of 100 mg/kg of compound administered intravenously in brain; type: ADME, organism-based; set-up: dose 100 mg/kg, route intravenous; settings: in vivo, iv; in short: as §1
[3] = species: Mus musculus; assay: In vitro biotransformation of compound in mice liver homogenate 9-(beta-D-arabinifuranosyl)[…] analyte; type: ADME
In short: (§2)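 Mouse liver washed in cold saline, homogenized with 1 or 1.5 weight equiv water; homogenate incubated at 37 °C with substrate (initial 100 µg/mL; coformycin co-incubated where stated), water-bath shaker, blank half kept. Samples at 0, 5, 15, 30 min and 1–5 h; acetonitrile precipitation with AzdU internal standard, gradient HPLC-UV for ara-H, ara-A and 6-AAP. Kel and T1/2 are averages of two studies.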

[4] = species: Mus musculus; assay: In vitro biotransformation of compound in mice liver homogenate 9-(beta-D-arabinifuranosyl)adenine(ara-A) analyte; type: ADME; in short: as §2
[5] = species: Mus musculus; assay: In vitro biotransformation of compound in mice liver homogenate 9-(beta-D-arabinifuranosyl)-6-hypoxanthine(ara-H) analyte; type: ADME; in short: as §2
[6] = species: Mus musculus; assay: In vitro biotransformation of compound along with coformycin in mice liver homogenate 9-(beta-D-arabinifuranosyl)adenine(ara-A) analyte; type: ADME; in short: as §2

Nc1ncnc2c1ncn2[C@@H]1O[C@H](CO)[C@@H](O)[C@@H]1O [VIDARABINE]
Activity [1]: 1.35 | Activity [2]: 0.05 | Kel [3]: 0.31 h⁻¹ | T1/2 [3]: 2.24 h

[N-]=[N+]=Nc1ncnc2c1ncn2[C@@H]1O[C@H](CO)[C@@H](O)[C@@H]1O
Activity [1]: 0.3 | Kel [4]: 0.48 h⁻¹ | T1/2 [4]: 1.46 h | Activity [2]: 0.02 | Kel [5]: 0.26 h⁻¹ | T1/2 [5]: 2.45 h

OC[C@H]1O[C@@H](n2cnc3c2NC=NC[C@H]3O)[C@H](O)[C@@H]1O.[N-]=[N+]=Nc1ncnc2c1ncn2[C@@H]1O[C@H](CO)[C@@H](O)[C@@H]1O
Kel [6]: 0.27 h⁻¹ | T1/2 [6]: 2.58 h
